Results reported in ChEMBL document CHEMBL4622936, “Discovery of the potent non-steroidal glucocorticoid receptor modulator BAY 1003803 as clinical candidate” (Bioorg Med Chem Lett, 2020).
pEC50, pIC50: −log10 of the molar value.

Key:
[1] = Lipophilicity, logP of compound; format: physicochemical; details: octanol/water
[2] = Inhibition of collagenase (unknown origin) transfected in human HeLa cells by luciferase reporter gene assay; format: cell-based
[3] = tested on: HeLa; test: Inhibition of collagenase (unknown origin) transfected in human HeLa cells by luciferase reporter gene assay relative to control; format: cell-based
[4] = tested on: THP-1; test: Immunomodulatory activity in human THP1 cells assessed as reduction in LPS-induced IL-8 production; format: functional, cell-based
Outline: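 Human promyeloid THP-1 cells were stimulated with lipopolysaccharide to induce IL-8 synthesis, and inhibition of IL-8 production by the test compound was measured.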

[5] = tested on: THP-1; test: Immunomodulatory activity in human THP1 cells assessed as reduction in LPS-induced IL-8 production relative to control; format: functional
[6] = Clearance in male Wistar rat plasma at 1 mg/kg, iv; format: ADME, organism-based
[7] = Clearance in male Wistar rat blood at 1 mg/kg, iv; format: ADME, organism-based; details: whole blood
[8] = Volume of distribution at steady state in male Wistar rat blood at 1 mg/kg, iv; format: ADME, organism-based; details: whole blood, read-out: Vdss
[9] = Terminal half life in male Wistar rat blood at 1 mg/kg, iv; format: ADME, organism-based; details: whole blood, read-out: beta t1/2 (converted)
[10] = Mutagenicity in Salmonella typhimurium by Ames test; format: toxicity; details: salmonella enterica subsp. enterica serovar typhimurium
[11] = tested on: PBMC; test: Inhibition of LPS-induced TNFalpha release in human PBMC cells; format: functional, cell-based
Outline: (§1)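 Primary human peripheral blood mononuclear cells were stimulated with LPS (IL-12p40, TNFα) or PHA (IFNγ, IL-2, IL-4). Cytokine release was measured with test compound, and clobetasol and dexamethasone were run in parallel as reference glucocorticoids.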

[12] = tested on: PBMC; test: Inhibition of LPS-induced TNFalpha release in human PBMC cells relative to control; format: functional
[13] = tested on: PBMC; test: Inhibition of LPS-induced IL12p40 release in human PBMC cells; format: functional, cell-based; outline: as §1
[14] = tested on: PBMC; test: Inhibition of LPS-induced IL12p40 release in human PBMC cells relative to control; format: functional
[15] = tested on: PBMC; test: Inhibition of PHA-induced IL2 release in human PBMC cells; format: functional, cell-based; outline: as §1
[16] = tested on: PBMC; test: Inhibition of PHA-induced IL2 release in human PBMC cells relative to control; format: functional
[17] = tested on: PBMC; test: Inhibition of PHA-induced IFNgamma release in human PBMC cells; format: functional, cell-based; outline: as §1
[18] = tested on: PBMC; test: Inhibition of PHA-induced IFNgamma release in human PBMC cells relative to control; format: functional
[19] = tested on: PBMC; test: Inhibition of PHA-induced IL4 release in human PBMC cells; format: functional, cell-based; outline: as §1
[20] = tested on: PBMC; test: Inhibition of PHA-induced IL4 release in human PBMC cells relative to control; format: functional

Structure (SMILES) | logP [1] | pEC50 [2] | Emax [3] | pIC50 [4] | Emax [5] | further results
COc1ccc([C@H](Nc2cc(F)cc3[nH]c(=O)ccc23)[C@](O)(CO)C(F)(F)F)c(Cl)c1F | 2.4 | 9.00 | 88% | 9.20 | 92% | clearance [6]: 113 mL/min/kg; clearance [7]: 100 mL/min/kg; Vd [8]: 18 L/kg; half-life [9]: 2.9 h
Nc1cc(F)cc2[nH]c(=O)ccc12 |  |  |  |  |  | Activity [10]: Non-Toxic
COc1ccc([C@H](Nc2cc(F)cc3[nH]c(=O)ccc23)[C@](O)(CSC)C(F)(F)F)c(Cl)c1F | 3.9 | 9.40 | 94% | 10.00 | 100% | 
CCSC[C@@](O)([C@@H](Nc1cccc2nc(C)ccc12)c1ccc(F)cc1OC)C(F)(F)F | 4.4 | 8.00 | 72% | 8.30 | 78% | 
CCSC[C@@](O)([C@@H](Nc1cccc2nc(C)ccc12)c1ccc(Cl)c(F)c1OC)C(F)(F)F | 5.3 | 8.90 | 66% | 8.80 | 82% | 
CCSC[C@@](O)([C@@H](Nc1cccc2nc(C)ccc12)c1ccc(OC)cc1F)C(F)(F)F | 4.4 | 8.30 | 63% | 8.30 | 85% | 
Nc1cccc2c(=O)[nH]ccc12 |  |  |  |  |  | Activity [10]: Toxic
CC[C@H]1c2c(cc(F)c(F)c2O)[C@H](Nc2cccc3[nH]c(=O)ccc23)[C@@](O)(C(F)(F)F)C1OC (stereo not given in full) | 3.1 | 8.00 | 29% | 8.20 | 78% | 
C[C@@H]1C[C@H]2[C@@H]3CCC4=CC(=O)C=C[C@]4(C)[C@@]3(F)[C@@H](O)C[C@]2(C)[C@@]1(O)C(=O)CO [DEXAMETHASONE] |  | 8.10 | 100% | 8.60 | 100% | pIC50 [11]: 8.19; Efficacy [12]: 100%; pIC50 [13]: 8.37; Efficacy [14]: 100%; pIC50 [15]: 8.34; Efficacy [16]: 100%; pIC50 [17]: 8.42; Efficacy [18]: 100%; pIC50 [19]: 8.64; Efficacy [20]: 100%
CCSC[C@@](O)([C@@H](Nc1cccc2nc(C)ccc12)c1ccc(OC)cc1)C(F)(F)F | 4.2 | 8.00 | 70% | 8.20 | 86% | 
COC[C@@](O)([C@@H](Nc1cccc2nc(C)ccc12)c1ccc(OC)c(F)c1Cl)C(F)(F)F | 3.8 | 8.80 | 80% | 9.70 | 97% | 
CCSC[C@@](O)([C@@H](Nc1cc(F)cc2[nH]c(=O)ccc12)c1ccc(OC)c(F)c1Cl)C(F)(F)F | 4.3 | 8.50 | 92% | 8.80 | 93% | 
C[C@H]1C[C@H]2[C@@H]3CCC4=CC(=O)C=C[C@]4(C)[C@@]3(F)[C@@H](O)C[C@]2(C)[C@@]1(O)C(=O)CCl [CLOBETASOL] |  |  |  |  |  | pIC50 [11]: 9.64; Efficacy [12]: 102%; pIC50 [13]: 9.85; Efficacy [14]: 98%; pIC50 [15]: 9.85; Efficacy [16]: 97%; pIC50 [17]: 9.80; Efficacy [18]: 101%; pIC50 [19]: 10.15; Efficacy [20]: 99%
